Results filed as inconclusive are left out.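 How the source made its calls, unless noted: active means viability at or below 27.92% in each of two runs, the all-compound median minus 4 SD; inconclusive means no clear call, values can overlap the other calls; inactive means the rest.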
How the values were obtained:
[1] = S. cerevisiae growth inhibition in permissive medium (OD615), pilot counter-assay for S. cerevisiae lifespan shortening project, permissive growth control (AID 705;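 active means growth inhibition above 25% in both replicates, a cutoff set 3 SD above the mean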); settings: OD615, 24 h, at 10 µM, active compounds read high
Method in brief: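 Test system: Saccharomyces cerevisiae strain carrying genetically modified DeaD replicative-lifespan system; buffer or medium: SC raffinose/galactose permissive medium; dosing: one dose 10 µM, DMSO 0.25% final; times: 24 h exposure, 30 °C; measured by: OD at 615 nm; read-out basis: growth inhibition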

[2] = S. cerevisiae growth inhibition in restrictive medium, OD615, pilot screen, restrictive growth control, yeast lifespan reduction project (AID 706;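 active means growth inhibition above a set limit, 3 SD over mean compound inhibition, in both replicates, cut at about 43% in these data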;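 further: modified DeaD lifespan yeast strain shifted to restrictive glucose medium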); settings: OD615, 48 h, at 10 µM, active compounds read high
Method in brief: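 material = engineered S. cerevisiae DeaD strain | buffer or medium = glucose-based CSMM-D restrictive medium | dosing = one concentration, 10 µM final, 0.25% DMSO | schedule = 4 h pre-growth plus 48 h compound exposure, 30 °C | detection = OD615 absorbance reading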

[3] = doxorubicin toxicity protection in MRP-1 cells – H69AR cells, CellTiter-Glo, duplicate, MRP-1 activator project, pilot screen (AID 807;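 active means viability increase at or above a cutoff of the median across tested compounds plus 3 SD, cut at about 8.5% in these data, passing the limit was not always enough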;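 further: compound pretreatment 18-22 h then 72 h combined with doxorubicin; 0% = doxorubicin alone and 100% = vehicle without doxorubicin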); settings: H69AR viability with doxorubicin, CellTiter-Glo luminescence; at 10 µM; active compounds read high
[4] = viability of HCT116 without oncogenic beta-catenin – human colon tumor cells, pilot screen (AID 823;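 active means cell viability at or below a set limit in both duplicate runs, the limit being the all-compound median minus 4 SD, cut at about 23% in these data, passing the limit was not always enough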;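 further: 0% = wells killed by 20 µM Hyamine and 100% = untreated DMSO cell wells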); settings: HCT116 beta-catenin knockout viability, CellTiter-Glo, 60 h; at 10 µM; active compounds read low
[5] = viability of PTEN-null HCT116 cells – cell-based, HCT116 clonal line, CellTiter-Glo, pilot screen (AID 824); settings: HCT116 PTEN-deleted viability, 60 h, at 10 µM, active compounds read low;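 further: 0% = 20 µM Hyamine control and 100% = vehicle cell control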
[6] = RAM pathway blockade in budding yeast – dse1pr::URA3 reporter, 5-FOA selection, pilot screen (AID 869;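 active means inhibition over a set limit, the all-compound mean plus 3 SD, in both replicate runs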;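 further: 0% = DMSO wells with no growth and 100% = 10 µM 1-NA-PP1 with full growth; RAM network block rescues cells from 5-FOA so hits raise OD615 growth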); settings: S. cerevisiae dse1pr::URA3 5-FOA growth, OD615, 2 d; at 10 µM; active compounds read high; strain carries analog-sensitive mutant Cbk1 kinase
[7] = RAM signaling pathway blockade in yeast – S. cerevisiae, Pdr1DBD-CYC8 efflux-inhibited sensitized strain, primary screen (AID 1298;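 active means RAM network inhibition above 8.4% in each of two replicates, 3 SD over the compound average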;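 further: 0% = DMSO untreated cells without growth and 100% = 10 µM 1-NA-PP1 full growth; higher means more yeast growth rescued from 5-FOA killing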); settings: S. cerevisiae cbk1-as DSE1-URA3 strain, 5-FOA growth OD615, 2 d; at 50 µM; active compounds read high

CCOC(=O)c1c(C)c(-c2ccccc2)n(CC(=O)N2CCN(C)CC2)c1C
inactive: growth inhibition [1] -19% | growth inhibition [2] -24.2% | viability increase [3] -2.94% | viability [4] 102% | viability [5] 102% | inhibition [6] 2.83% | RAM network inhibition [7] 2.67%

O=C(CSc1ncnc2c1oc1ccccc12)NC1CCCCC1
inactive: growth inhibition [1] -5.42% | growth inhibition [2] 3.17% | viability increase [3] -0.15% | viability [4] 95% | viability [5] 85.3% | inhibition [6] 1.92% | RAM network inhibition [7] 4.21%

O=C(c1cnn2c(C(F)(F)F)cc(-c3ccco3)nc12)N1CCCCCC1
inactive: growth inhibition [1] -14.5% | growth inhibition [2] -11.4% | viability increase [3] -4.15% | viability [4] 91.3% | viability [5] 91.5% | inhibition [6] 0.705% | RAM network inhibition [7] 1.5%

Cn1c(=O)oc2cc(S(=O)(=O)N3CCCC3)ccc21
inactive: growth inhibition [1] 4.02% | growth inhibition [2] -7.37% | viability increase [3] -2.12% | viability [4] 102% | viability [5] 97.2% | inhibition [6] 0.645% | RAM network inhibition [7] 0.66%

CCOC(=O)N1CCC(N2C(=O)c3ccc(C(=O)NCc4ccc(F)cc4)cc3C2=O)CC1
inactive: growth inhibition [1] -0.31% | growth inhibition [2] -4.59% | viability increase [3] -1.21% | viability [4] 98.1% | viability [5] 100% | inhibition [6] 3.25% | RAM network inhibition [7] 8.97%

CC(C)Sc1oc(-c2ccco2)nc1S(=O)(=O)c1ccc(F)cc1
inactive: growth inhibition [1] -5.61% | growth inhibition [2] -0.07% | viability increase [3] -2.29% | viability [4] 94% | viability [5] 89.8% | inhibition [6] 1.54% | RAM network inhibition [7] 6.36%

O=C(C1CCC(CNc2c(N3CCOCC3)c(=O)c2=O)CC1)N1CCN(c2ccccc2)CC1 (configuration not stated)
inactive: growth inhibition [1] -0.4% | growth inhibition [2] -8.31% | viability increase [3] -1.19% | viability [4] 95.8% | viability [5] 83.7% | inhibition [6] 2.86% | RAM network inhibition [7] 1.31%

COc1ccc(NC(=O)c2c(NC(=O)CNCc3ccco3)sc3c2CCC3)c(OC)c1
inactive: growth inhibition [1] -3.54% | growth inhibition [2] -19% | viability increase [3] -1.44% | viability [4] 88.7% | viability [5] 79.2% | inhibition [6] 1.43% | RAM network inhibition [7] 5.28%

CC(=O)c1c(C)[nH]c(C(=O)Nc2cc(C)ccc2C)c1C
inactive: growth inhibition [1] 8.06% | growth inhibition [2] -8.57% | viability increase [3] -1.16% | viability [4] 98.5% | viability [5] 96.6% | inhibition [6] 2.14% | RAM network inhibition [7] 1.74%

CCc1cc2c(=O)n(N)c(CCC(=O)O)nc2s1
inactive: growth inhibition [1] -14.9% | growth inhibition [2] -3.94% | viability increase [3] -1.37% | viability [4] 100% | viability [5] 96.1% | inhibition [6] 0.425% | RAM network inhibition [7] 8.13%

CCN1CCN(c2cc(C)c3cc(NC(=O)Cc4ccc(OC)c(OC)c4)ccc3n2)CC1
inactive: growth inhibition [1] -15.9% | growth inhibition [2] -16.5% | viability increase [3] -5.64% | viability [4] 75.5% | viability [5] 77.2% | inhibition [6] 3.25% | RAM network inhibition [7] -0.95%

CC1=C(C(=O)OC(C)C)C(c2cccs2)n2ncnc2N1 (configuration not stated)
inactive: growth inhibition [1] -1.96% | growth inhibition [2] 7.93% | viability increase [3] -1.21% | viability [4] 101% | viability [5] 96.2% | inhibition [6] 0.955% | RAM network inhibition [7] 2.09%

O=C(CN1C(=O)CSc2ncccc21)N1CCOCC1
inactive: growth inhibition [1] 7% | growth inhibition [2] -0.87% | viability increase [3] -0.22% | viability [4] 97.9% | viability [5] 101% | inhibition [6] -0.115% | RAM network inhibition [7] 7.38%

COc1cc(C2NC(=O)N(C)C3=C2C(=O)CCC3)cc(OC)c1OC (configuration not stated)
inactive: growth inhibition [1] -3.03% | growth inhibition [2] -17.1% | viability increase [3] -0.05% | viability [4] 104% | viability [5] 99% | inhibition [6] 2.73% | RAM network inhibition [7] 4.71%

O=C(C1CC1)N1CCc2cc(Br)cc(S(=O)(=O)NCc3ccc4c(c3)OCO4)c21
inactive: growth inhibition [1] -4.48% | growth inhibition [2] -5.21% | viability increase [3] -1.52% | viability [4] 87.1% | viability [5] 86.1% | inhibition [6] 1.23% | RAM network inhibition [7] 5.72%

Cc1cc(C(C)(C)C)ccc1OCCN(C)C
inactive: growth inhibition [1] -2.25% | growth inhibition [2] -9.14% | viability increase [3] 0.25% | viability [4] 94.2% | viability [5] 94.9% | inhibition [6] 1.58% | RAM network inhibition [7] 2.2%

COc1cccc(OC)c1C(=O)Nc1nnc(C(C)C)s1
inactive: growth inhibition [1] -6.36% | growth inhibition [2] 6.23% | viability increase [3] -1.98% | viability [4] 89.9% | viability [5] 85.1% | inhibition [6] 2.25% | RAM network inhibition [7] 0.97%

Cc1onc(-c2ccccc2Cl)c1C(=O)Nc1nnc(-c2ccc(F)cc2)s1
inactive: growth inhibition [1] -16.7% | growth inhibition [2] -1.93% | viability increase [3] 2.9% | viability [4] 98.5% | viability [5] 90.5% | inhibition [6] 2.51% | RAM network inhibition [7] 5.79%

CCC1(C)C2(C#N)C(N)=NC(OC)(OC)C12C#N (configuration not stated)
inactive: growth inhibition [1] -5.98% | growth inhibition [2] -10.1% | viability increase [3] -0.83% | viability [4] 106% | viability [5] 99.3% | inhibition [6] 1.41% | RAM network inhibition [7] 2.07%

CNC(=O)CN1C(=O)CSc2nc(C)cc(C)c21
inactive: growth inhibition [1] -8.87% | growth inhibition [2] -6.29% | viability increase [3] 0.88% | viability [4] 99.9% | viability [5] 97.8% | inhibition [6] 1.83% | RAM network inhibition [7] 1.73%

Cc1cccc(CSc2nnc(Cn3c(=O)sc4ccccc43)n2C)c1
inactive: growth inhibition [1] -2.34% | growth inhibition [2] 1.82% | viability increase [3] -1.45% | viability [4] 86.4% | viability [5] 87.3% | inhibition [6] -0.065% | RAM network inhibition [7] 4.9%

Cc1cc(C)n2c(SCC(=O)Nc3ccccc3)nnc2n1
inactive: growth inhibition [1] -7.49% | growth inhibition [2] -9.43% | viability increase [3] -2.57% | viability [4] 102% | viability [5] 91.4% | inhibition [6] 1.94% | RAM network inhibition [7] -0.67%

COc1ccc(C)cc1Nc1cc(C)nc2ncnn12
inactive: growth inhibition [1] -7.14% | growth inhibition [2] 0.405% | viability increase [3] -4.44% | viability [4] 95.1% | viability [5] 88.9% | inhibition [6] 1.28% | RAM network inhibition [7] -1.57%

c1ccc(Cn2nnc3c(N4CCOCC4)ncnc32)cc1
inactive: growth inhibition [1] -15.8% | growth inhibition [2] -25.2% | viability increase [3] -1.15% | viability [4] 92.7% | viability [5] 89.5% | inhibition [6] 0.93% | RAM network inhibition [7] -0.79%

CCOc1ccc2nc(N3CCC(C(=O)N4CCN(C(=O)c5ccco5)CC4)CC3)sc2c1
inactive: growth inhibition [1] -10.8% | growth inhibition [2] -9.39% | viability increase [3] -4.93% | viability [4] 69.7% | viability [5] 77.7% | inhibition [6] 0.305% | RAM network inhibition [7] 3.91%

COc1ccccc1Nc1nc(N)nc(CN2CCOCC2)n1
inactive: growth inhibition [1] -12.9% | growth inhibition [2] -6.13% | viability increase [3] -0.98% | viability [4] 108% | viability [5] 101% | inhibition [6] 0.845% | RAM network inhibition [7] 3.74%

CCOc1ccc(C2c3c(oc4ccccc4c3=O)C(=O)N2c2ccccn2)cc1OC (configuration not stated)
inactive: growth inhibition [1] -15.4% | growth inhibition [2] -25.5% | viability increase [3] -4.13% | viability [4] 92.3% | viability [5] 96.2% | inhibition [6] 1.44% | RAM network inhibition [7] 1.32%

CCN(C(=O)c1sc(N)c(C#N)c1C)C1CCCCC1
inactive: growth inhibition [1] -1.28% | growth inhibition [2] -0.585% | viability increase [3] 0.43% | viability [4] 92.1% | viability [5] 91.6% | inhibition [6] 1.5% | RAM network inhibition [7] 0.01%

O=C(CCCn1c(=O)[nH]c2ccccc2c1=O)N1CCN(c2ccccn2)CC1
inactive: growth inhibition [1] -3.37% | growth inhibition [2] -16.9% | viability increase [3] -3.43% | viability [4] 98.3% | viability [5] 96.2% | inhibition [6] 2.37% | RAM network inhibition [7] 3.32%

CNC(=O)c1nnc(Cc2ccc(F)cc2)o1
inactive: growth inhibition [1] 2.65% | growth inhibition [2] 1.31% | viability increase [3] -0.04% | viability [4] 93.8% | viability [5] 98.9% | inhibition [6] 0.195% | RAM network inhibition [7] 2.48%

Cc1ccc(-c2nc(CS(=O)CC(=O)NCCN3CCCC3)c(C)o2)cc1 (configuration not stated)
inactive: growth inhibition [1] -8.03% | growth inhibition [2] -5.56% | viability increase [3] -2.7% | viability [4] 86.4% | viability [5] 99.3% | inhibition [6] 0.18% | RAM network inhibition [7] 0.43%

CCN(CC)c1ccc(C=Nc2ccc(C#N)cc2)c(O)c1
inactive: growth inhibition [1] -18.8% | growth inhibition [2] -19.5% | viability increase [3] -0.93% | viability [4] 99.4% | viability [5] 96.3% | inhibition [6] 1.43% | RAM network inhibition [7] 5.13%

COC(=O)c1cn(C(C)C(=O)NCc2ccco2)c2ccccc12 (configuration not stated)
inactive: growth inhibition [1] -16.9% | growth inhibition [2] -23.6% | viability increase [3] -0.53% | viability [4] 102% | viability [5] 102% | inhibition [6] 1.68% | RAM network inhibition [7] 2.95%

CC1=C(C(=O)OC(C)C)C(c2cccnc2)n2ncnc2N1 (configuration not stated)
inactive: growth inhibition [1] -6.7% | growth inhibition [2] -11% | viability increase [3] 0.27% | viability [4] 101% | viability [5] 100% | inhibition [6] 0.07% | RAM network inhibition [7] 5.02%

CC(=O)NCC(=O)OCC(=O)c1ccc(C)cc1
inactive: growth inhibition [1] 1.93% | growth inhibition [2] -5.04% | viability increase [3] -0.54% | viability [4] 97.6% | viability [5] 94.9% | inhibition [6] 1.21% | RAM network inhibition [7] -0.06%

O=C(CC12CC3CC(CC(C3)C1)C2)N1CCOCC1
inactive: growth inhibition [1] 6.71% | growth inhibition [2] 1.68% | viability increase [3] -0.17% | viability [4] 102% | viability [5] 102% | inhibition [6] 1.39% | RAM network inhibition [7] 7.72%
